Results from ChEMBL document CHEMBL5260808, “Design of Phthalazinone Amide Histamine H1 Receptor Antagonists for Use in Rhinitis” (ACS Med Chem Lett, 2017).
Active and inactive are the calls of the source. No cut-off for these calls is given here.

Tests used:
Histamine H1 receptor [1] = molecular target: T1, Histamine H1 receptor (Homo sapiens, UniProt P35367); assay: Antagonist potency at human H1 receptor; conditions: read-out: pA2 (converted)
[2] = molecular target: T2, Alpha-1B adrenergic receptor (Homo sapiens, UniProt P35368); assay: Antagonist activity against recombinant human adrenergic alpha1B receptor expressed in CHO cells incubated for 30 mins by FLIPR analysis; assay type: cell-based
T2 sequence (P35368 whole entry): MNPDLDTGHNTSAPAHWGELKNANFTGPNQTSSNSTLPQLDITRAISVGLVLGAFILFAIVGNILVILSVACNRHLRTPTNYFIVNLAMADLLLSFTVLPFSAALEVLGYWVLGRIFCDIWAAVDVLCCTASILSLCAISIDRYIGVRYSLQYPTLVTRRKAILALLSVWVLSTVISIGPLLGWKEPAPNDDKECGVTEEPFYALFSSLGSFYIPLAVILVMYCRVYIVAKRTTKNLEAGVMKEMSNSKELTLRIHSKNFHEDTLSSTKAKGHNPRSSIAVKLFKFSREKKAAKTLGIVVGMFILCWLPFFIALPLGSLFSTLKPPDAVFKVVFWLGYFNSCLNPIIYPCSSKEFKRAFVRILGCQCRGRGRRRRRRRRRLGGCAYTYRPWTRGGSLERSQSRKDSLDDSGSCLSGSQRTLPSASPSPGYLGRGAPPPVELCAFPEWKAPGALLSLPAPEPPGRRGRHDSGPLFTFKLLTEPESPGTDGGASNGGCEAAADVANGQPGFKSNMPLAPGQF

[3] = molecular target: Voltage-gated inwardly rectifying potassium channel KCNH2 (Homo sapiens, UniProt Q12809); assay: Displacement of [3H]dofetilide from human ERG expressed in CHO-K1 cell membrane measured after 45 mins by topcount scintillation counting method; assay type: toxicity, cell membranes
[4] = Distribution coefficient, log D of compound in n-octanol and phosphate buffered saline at pH 7.4 by HPLC analysis; assay type: physicochemical
[5] = molecular target: T3, Alpha-1A adrenergic receptor (Homo sapiens, UniProt P35348); assay: Antagonist activity against recombinant human adrenergic alpha1A receptor expressed in Rat1 cells incubated for 30 mins by FLIPR analysis; assay type: cell-based
T3 sequence (P35348 whole entry): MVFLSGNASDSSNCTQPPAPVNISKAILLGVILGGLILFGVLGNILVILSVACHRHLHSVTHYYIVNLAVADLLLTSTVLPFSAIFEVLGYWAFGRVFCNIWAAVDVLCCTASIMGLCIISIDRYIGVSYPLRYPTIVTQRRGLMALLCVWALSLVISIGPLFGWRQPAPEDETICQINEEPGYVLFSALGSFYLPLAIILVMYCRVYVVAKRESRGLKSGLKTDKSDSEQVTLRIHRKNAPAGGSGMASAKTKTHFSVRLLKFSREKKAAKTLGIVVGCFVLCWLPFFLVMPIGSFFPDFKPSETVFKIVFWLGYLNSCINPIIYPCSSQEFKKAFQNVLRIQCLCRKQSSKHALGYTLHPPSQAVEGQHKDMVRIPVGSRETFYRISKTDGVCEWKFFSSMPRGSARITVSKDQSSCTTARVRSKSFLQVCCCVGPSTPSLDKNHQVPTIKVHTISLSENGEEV
Procedure, shortened: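 Human α1A or α1B adrenoceptor in fibroblast cells. Plate-based calcium imaging.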

Histamine H1 receptor [6] = molecular target: T1, Histamine H1 receptor; assay: Antagonist activity against recombinant human H1 receptor expressed in CHO cells incubated for 30 mins by FLIPR analysis; assay type: cell-based
[7] = Bioavailability in human; assay type: ADME, organism-based; conditions: in vivo
[8] = Drug metabolism in dog liver microsomes assessed as rate of metabolism; assay type: ADME, Canis lupus familiaris
Cavia porcellus [9] = assay: Antihistamine activity against conscious unrestrained ovalbumin and aluminum hydroxide sensitized guinea pigs assessed as inhibition of histamine-induced nasal congestion by measuring time duration of action at 1 mg/ml, intranasal measured after 1 to 24 hrs; assay type: functional; conditions: time 1-24 hrs
Procedure, shortened: (§1)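 Guinea pigs dosed intranasally with a 1 mg/mL solution (25 μL/nostril). Bilateral histamine challenge (15 or 10 mM, 25 μL/nostril, light isoflurane anesthesia) given 1 and 24 h after dosing. […] Comparison with vehicle-pretreated/histamine-challenged controls; mean ± SEM, n = 16–27 per group; p < 0.05.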

[10] = Drug metabolism in human hepatocytes assessed as metabolite formation at 10 uM measured after 3 hrs by LC-MS/MS analysis; assay type: ADME, cell-based, Hepatocyte
Procedure, shortened: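 Cryopreserved human hepatocytes incubated with compound (10 μM initial) for 3 h. Metabolites detected and profiled by LC–MS/MS.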

[11] = Drug absorption into hepatic portal vein of CD Sprague-Dawley rat at 3 mg/kg, po; assay type: ADME, organism-based; conditions: read-out: Drug absorption
Procedure, shortened: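 Male CD Sprague–Dawley rats dosed orally at 3 mg/kg. Absorption measured into the hepatic portal vein.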

[12] = Elimination in iv dosed dog urine; assay type: ADME, organism-based, Canis lupus familiaris; conditions: read-out: Drug excretion
Procedure, shortened: (§2)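 Beagle dogs dosed iv at 1 mg/kg, or subcutaneously in one dog. Parent compound measured in urine.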

[13] = Drug metabolism in mouse liver microsomes assessed as rate of metabolism; assay type: ADME
[14] = Drug metabolism in human liver microsomes assessed as rate of metabolism; assay type: ADME
[15] = Elimination in sc dosed dog urine; assay type: ADME, organism-based, Canis lupus familiaris; conditions: read-out: Drug excretion; procedure, shortened: as §2
[16] = Drug metabolism in monkey intestinal microsomes assessed as rate of metabolism; assay type: ADME, Macaca mulatta, Intestine; conditions: rhesus monkey
Procedure, shortened: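 Intestinal microsomes from monkey; in vitro rate of metabolism given in mL/min/g.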

[17] = Oral bioavailability in CD Sprague-Dawley rat at 300 mg/kg; assay type: ADME, organism-based; conditions: in vivo
Procedure, shortened: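 Male CD Sprague–Dawley rats dosed orally at 300 mg/kg. Vehicle was H2O–PEG200–DMSO (50:45:5). Oral bioavailability determined from blood concentrations.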

[18] = Drug metabolism in rat liver microsomes assessed as rate of metabolism; assay type: ADME
[19] = molecular target: 5-hydroxytryptamine receptor 7 (Homo sapiens) (UniProt P34969); assay: Inhibition of human 5-HT7 receptor at 1 uM relative to control
[20] = molecular target: 5-hydroxytryptamine receptor 6 (Homo sapiens) (UniProt P50406); assay: Inhibition of human 5-HT6 receptor at 1 uM relative to control
[21] = molecular target: 5-hydroxytryptamine receptor 2A (Homo sapiens) (UniProt P28223); assay: Inhibition of human 5-HT2A receptor at 1 uM relative to control
Cavia porcellus [22] = assay: Antihistamine activity against conscious unrestrained ovalbumin and aluminum hydroxide sensitized guinea pigs assessed as inhibition of histamine-induced nasal congestion at 1 mg/ml, intranasal measured after 1 to 24 hrs relative to control; assay type: functional, organism-based; conditions: time 1-24 hrs; procedure, shortened: as §1
[23] = molecular target: D(1A) dopamine receptor (Homo sapiens) (UniProt P21728); assay: Inhibition of human dopamine D1 receptor at 1 uM relative to control
[24] = molecular target: D(2) dopamine receptor (Homo sapiens) (UniProt P14416); assay: Inhibition of human dopamine D2S receptor at 1 uM relative to control
[25] = Volume of distribution at steady state in Beagle dog at 2 mg/kg, po and 1 mg/kg, iv; assay type: ADME, organism-based, Canis lupus familiaris; conditions: in vivo
Procedure, shortened: (§3)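 Male CD Sprague–Dawley rats and Beagle dogs. Solution in H2O–PEG200–DMSO (50:45:5), given iv at 1 mg/kg, and po at 3 mg/kg (rat) or 2 mg/kg (dog). Vss and elimination half-life derived after iv dosing.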

[26] = Volume of distribution at steady state in CD Sprague-Dawley rat at 3 mg/kg, po and 1 mg/kg, iv; assay type: ADME, organism-based; conditions: in vivo; procedure, shortened: as §3
[27] = Ratio of drug level in rat brain to blood at 1 mg/kg, iv bolus dose measured after 5 mins
[28] = Elimination half life in Beagle dog at 2 mg/kg, po and 1 mg/kg, iv; assay type: ADME, organism-based, Canis lupus familiaris; conditions: in vivo, read-out: beta t1/2 (converted); procedure, shortened: as §3
[29] = Elimination half life in CD Sprague-Dawley rat at 3 mg/kg, po and 1 mg/kg, iv; assay type: ADME, organism-based; conditions: in vivo, read-out: beta t1/2 (converted); procedure, shortened: as §3
[30] = Drug uptake in rat brain at 1 mg/kg, iv bolus dose; assay type: ADME, organism-based; conditions: in vivo
Procedure, shortened: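 Rats given a 1 mg/kg intravenous bolus. Brain and blood sampled at 5 min; brain–blood ratio and brain concentration determined, n = 3.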

T1 sequence (P35367 whole entry): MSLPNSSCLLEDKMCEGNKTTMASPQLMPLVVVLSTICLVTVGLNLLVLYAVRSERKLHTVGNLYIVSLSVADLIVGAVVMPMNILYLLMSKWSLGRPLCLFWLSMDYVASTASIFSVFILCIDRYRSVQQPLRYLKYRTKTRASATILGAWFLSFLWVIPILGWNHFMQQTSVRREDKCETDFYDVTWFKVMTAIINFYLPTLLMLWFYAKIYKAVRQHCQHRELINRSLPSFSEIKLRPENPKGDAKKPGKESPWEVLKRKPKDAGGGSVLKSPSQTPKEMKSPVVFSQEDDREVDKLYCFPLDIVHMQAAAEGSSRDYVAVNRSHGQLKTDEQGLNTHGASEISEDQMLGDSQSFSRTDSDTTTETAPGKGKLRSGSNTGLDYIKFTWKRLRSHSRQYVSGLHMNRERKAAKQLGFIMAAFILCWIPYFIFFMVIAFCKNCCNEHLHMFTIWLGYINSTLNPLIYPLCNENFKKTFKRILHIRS
Sequence of Voltage-gated inwardly rectifying potassium channel KCNH2 (Q12809 whole entry): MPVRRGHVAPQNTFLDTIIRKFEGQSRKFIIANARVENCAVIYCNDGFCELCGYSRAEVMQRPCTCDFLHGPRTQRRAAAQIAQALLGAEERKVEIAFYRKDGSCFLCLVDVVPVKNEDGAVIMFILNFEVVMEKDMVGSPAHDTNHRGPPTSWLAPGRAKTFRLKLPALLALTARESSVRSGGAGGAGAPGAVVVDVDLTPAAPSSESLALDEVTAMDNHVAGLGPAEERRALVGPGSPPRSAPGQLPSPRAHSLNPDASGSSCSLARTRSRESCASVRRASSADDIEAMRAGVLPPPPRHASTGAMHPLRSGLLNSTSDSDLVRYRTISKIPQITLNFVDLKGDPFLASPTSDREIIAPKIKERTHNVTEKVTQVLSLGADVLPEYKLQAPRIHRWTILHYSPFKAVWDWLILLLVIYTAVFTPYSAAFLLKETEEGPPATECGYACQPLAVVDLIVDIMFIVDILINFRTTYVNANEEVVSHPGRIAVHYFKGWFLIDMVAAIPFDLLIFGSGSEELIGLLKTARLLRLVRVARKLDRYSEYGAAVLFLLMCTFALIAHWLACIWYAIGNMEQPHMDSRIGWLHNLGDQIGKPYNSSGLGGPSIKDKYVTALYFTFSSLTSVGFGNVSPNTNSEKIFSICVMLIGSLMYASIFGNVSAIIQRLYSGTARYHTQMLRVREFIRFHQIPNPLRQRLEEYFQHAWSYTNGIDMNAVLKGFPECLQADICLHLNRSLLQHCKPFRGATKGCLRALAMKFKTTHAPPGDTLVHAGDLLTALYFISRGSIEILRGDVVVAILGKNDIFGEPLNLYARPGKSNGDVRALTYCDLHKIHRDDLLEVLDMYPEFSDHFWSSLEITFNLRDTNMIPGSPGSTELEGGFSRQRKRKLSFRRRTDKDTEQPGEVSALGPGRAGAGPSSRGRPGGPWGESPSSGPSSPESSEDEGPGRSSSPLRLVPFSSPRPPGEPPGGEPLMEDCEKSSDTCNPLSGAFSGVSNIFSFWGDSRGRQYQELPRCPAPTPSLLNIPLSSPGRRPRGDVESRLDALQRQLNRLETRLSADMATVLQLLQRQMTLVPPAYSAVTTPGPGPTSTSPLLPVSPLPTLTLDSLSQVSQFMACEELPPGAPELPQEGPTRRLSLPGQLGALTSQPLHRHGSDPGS
Sequence of 5-hydroxytryptamine receptor 2A (Homo sapiens) (P28223 whole entry): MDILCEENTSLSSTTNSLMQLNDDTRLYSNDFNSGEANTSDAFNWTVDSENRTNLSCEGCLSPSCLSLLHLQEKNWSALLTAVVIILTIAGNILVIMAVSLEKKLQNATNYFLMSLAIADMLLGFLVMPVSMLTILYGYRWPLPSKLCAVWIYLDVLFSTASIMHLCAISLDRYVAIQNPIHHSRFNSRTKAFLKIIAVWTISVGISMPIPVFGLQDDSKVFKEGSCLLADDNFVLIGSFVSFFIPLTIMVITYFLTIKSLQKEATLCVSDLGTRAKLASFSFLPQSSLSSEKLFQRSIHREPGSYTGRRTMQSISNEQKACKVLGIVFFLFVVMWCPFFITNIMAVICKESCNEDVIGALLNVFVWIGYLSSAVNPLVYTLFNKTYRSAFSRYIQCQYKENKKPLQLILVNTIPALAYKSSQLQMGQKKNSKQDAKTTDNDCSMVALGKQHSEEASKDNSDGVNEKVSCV
Sequence of D(2) dopamine receptor (Homo sapiens) (P14416 whole entry): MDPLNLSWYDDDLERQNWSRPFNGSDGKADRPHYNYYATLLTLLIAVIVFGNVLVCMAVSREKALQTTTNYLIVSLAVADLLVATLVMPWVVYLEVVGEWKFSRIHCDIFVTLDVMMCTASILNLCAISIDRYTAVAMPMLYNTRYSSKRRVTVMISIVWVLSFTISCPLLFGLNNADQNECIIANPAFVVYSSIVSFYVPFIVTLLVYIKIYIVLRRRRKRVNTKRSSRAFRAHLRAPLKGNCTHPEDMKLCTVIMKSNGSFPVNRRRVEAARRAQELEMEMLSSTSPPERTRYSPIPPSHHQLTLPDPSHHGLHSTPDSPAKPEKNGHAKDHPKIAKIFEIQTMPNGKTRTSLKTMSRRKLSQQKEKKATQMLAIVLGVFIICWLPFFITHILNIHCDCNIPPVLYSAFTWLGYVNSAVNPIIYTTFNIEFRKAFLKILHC
Sequence of 5-hydroxytryptamine receptor 6 (Homo sapiens) (P50406 whole entry): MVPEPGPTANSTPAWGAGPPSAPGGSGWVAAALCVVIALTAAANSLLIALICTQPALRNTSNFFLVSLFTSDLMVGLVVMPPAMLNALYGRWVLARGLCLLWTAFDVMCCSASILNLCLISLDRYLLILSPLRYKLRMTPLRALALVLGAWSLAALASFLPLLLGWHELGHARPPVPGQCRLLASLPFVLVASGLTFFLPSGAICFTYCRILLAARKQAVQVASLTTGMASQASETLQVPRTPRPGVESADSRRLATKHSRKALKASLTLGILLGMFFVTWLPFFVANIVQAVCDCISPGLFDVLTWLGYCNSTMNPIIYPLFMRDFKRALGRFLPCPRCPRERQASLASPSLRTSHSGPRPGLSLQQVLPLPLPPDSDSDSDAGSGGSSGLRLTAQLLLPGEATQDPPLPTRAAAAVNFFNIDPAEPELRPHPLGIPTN
Sequence of 5-hydroxytryptamine receptor 7 (Homo sapiens) (P34969 whole entry): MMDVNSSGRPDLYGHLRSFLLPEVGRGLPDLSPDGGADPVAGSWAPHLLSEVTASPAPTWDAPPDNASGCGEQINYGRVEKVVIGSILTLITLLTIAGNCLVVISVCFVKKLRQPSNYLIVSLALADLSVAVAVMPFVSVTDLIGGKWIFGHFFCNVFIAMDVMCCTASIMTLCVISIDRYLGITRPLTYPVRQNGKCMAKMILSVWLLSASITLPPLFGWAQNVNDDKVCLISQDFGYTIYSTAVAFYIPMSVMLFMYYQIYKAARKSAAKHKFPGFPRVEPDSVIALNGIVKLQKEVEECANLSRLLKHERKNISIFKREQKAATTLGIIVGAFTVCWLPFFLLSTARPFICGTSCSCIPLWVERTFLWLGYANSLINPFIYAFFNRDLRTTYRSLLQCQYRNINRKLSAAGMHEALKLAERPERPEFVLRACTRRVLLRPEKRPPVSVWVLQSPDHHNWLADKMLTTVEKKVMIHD
Sequence of D(1A) dopamine receptor (Homo sapiens) (P21728 whole entry): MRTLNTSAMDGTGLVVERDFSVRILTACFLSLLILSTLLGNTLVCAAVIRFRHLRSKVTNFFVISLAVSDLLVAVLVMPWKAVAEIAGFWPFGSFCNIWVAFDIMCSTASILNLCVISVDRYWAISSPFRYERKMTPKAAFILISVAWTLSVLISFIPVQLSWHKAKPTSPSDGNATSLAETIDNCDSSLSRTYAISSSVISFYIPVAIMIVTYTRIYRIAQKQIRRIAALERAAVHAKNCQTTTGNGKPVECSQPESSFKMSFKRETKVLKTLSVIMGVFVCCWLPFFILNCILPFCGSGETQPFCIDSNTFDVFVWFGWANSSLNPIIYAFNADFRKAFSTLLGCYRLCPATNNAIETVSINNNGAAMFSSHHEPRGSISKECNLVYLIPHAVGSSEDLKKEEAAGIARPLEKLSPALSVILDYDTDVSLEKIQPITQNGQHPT

| Structure (SMILES) | Kb (Histamine H1 receptor [1]) [nM] | Ki [2] [nM] | IC50 [3] [nM] | logD [4] | Ki [5] [nM] | Ki (Histamine H1 receptor [6]) [nM] | further results |
| --- | --- | --- | --- | --- | --- | --- | --- |
| CCCNC(=O)CCCN1CCC[C@@H]1Cn1nc(Cc2ccc(Cl)cc2)c2ccccc2c1=O | 0.158 | 31.6 | 1.58 | 3.3 | 10 | 5.01 | – |
| CCC(=O)NCCN1CCC[C@@H]1Cn1nc(Cc2ccc(Cl)cc2)c2ccccc2c1=O | 0.251 | 15.8 | 200 | 3.4 | 15.8 | 0.631 | – |
| COCCC(=O)NCCN1CCC[C@@H]1Cn1nc(Cc2ccc(Cl)cc2)c2ccccc2c1=O | 0.501 | 63.1 | 398 | 3.2 | 7.94 | 0.794 | – |
| COCCCC(=O)N(C)CCN1CCC[C@@H]1Cn1nc(Cc2ccc(Cl)cc2)c2ccccc2c1=O | 0.1 | 126 | 398 | 3.5 | 31.6 | 3.16 | – |
| COCCNC(=O)CCCN1CCC[C@@H]1Cn1nc(Cc2ccc(Cl)cc2)c2ccccc2c1=O | 0.501 | 10 | 39.8 | 2.5 | 6.31 | 0.794 | – |
| CCCC(=O)NCCN1CCC[C@@H]1Cn1nc(Cc2ccc(Cl)cc2)c2ccccc2c1=O | 0.631 | 79.4 | 63.1 | 3.7 | 31.6 | 0.794 | – |
| CN1CCCC(n2nc(Cc3ccc(Cl)cc3)c3ccccc3c2=O)CC1 (stereo unspecified) [AZELASTINE] | – | – | – | 2.3 | – | – | bioavailability [7]: 40% |
| O=C(NCCN1CCC[C@@H]1Cn1nc(Cc2ccc(Cl)cc2)c2ccccc2c1=O)C1CCOCC1 | 0.794 | – | 794 | 3.3 | 200 | 10 | – |
| COCCCC(=O)NCCN1CCC[C@@H]1Cn1nc(Cc2ccc(Cl)cc2)c2ccccc2c1=O.Cl | – | – | – | – | – | – | Drug metabolism [8]: 12 mL/min/g; Time (Cavia porcellus [9]): <48 h; Drug metabolism [10]: Metabolite_Detected; Fa [11]: 3%; dose excreted [12]: < 3%; Drug metabolism [13]: 50 mL/min/g; Drug metabolism [14]: 25 mL/min/g; dose excreted [15]: < 3%; CLint scaled [16]: > 50 mL/min/g; bioavailability [17]: < 3%; Drug metabolism [18]: 50 mL/min/g |
| COCCCC(=O)NCCN1CCC[C@@H]1Cn1nc(Cc2ccc(Cl)cc2)c2ccccc2c1=O | – | – | – | – | – | – | inhibition [19]: > 50%; inhibition [20]: > 50%; inhibition [21]: > 50%; Activity (Cavia porcellus [22]): Active; inhibition [23]: > 50%; inhibition [24]: > 50% |
| COCC(=O)NCCN1CCC[C@@H]1Cn1nc(Cc2ccc(Cl)cc2)c2ccccc2c1=O | 0.2 | 31.6 | 200 | 3.1 | 50.1 | 1.26 | – |
| COCCCC(=O)NCCN1CCC[C@@H]1Cn1nc(Cc2ccc(Cl)cc2)c2ccccc2c1=O.O=C(O)C(F)(F)F | – | – | – | 3.5 | – | – | Time (Cavia porcellus [9]): <48 h; Vdss [25]: 1.1 L/kg; Vdss [26]: 0.7 L/kg; Kp at 5 min [27]: 0.18; half-life [28]: 30 min; half-life [29]: 12 min; Drug uptake [30]: 121 ng/g |
| CC(C)C(=O)NCCN1CCC[C@@H]1Cn1nc(Cc2ccc(Cl)cc2)c2ccccc2c1=O | 0.132 | 63.1 | 398 | 3.2 | 3.98 | 3.98 | – |
| O=C(NCCN1CCC[C@@H]1Cn1nc(Cc2ccc(Cl)cc2)c2ccccc2c1=O)C1CCCC1 | 0.316 | 79.4 | 50.1 | 3.9 | 79.4 | 3.98 | – |
